In data set [1] the test system is Staphylococcus aureus. Briefly: Antibacterial activity against methicillin-resistant Staphylococcus aureus by agar dilution method. It counts as functional. In short, it runs like this: (§1)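 MIC by CLSI agar dilution on Mueller-Hinton agar for S. aureus (MSSA, MRSA) and Enterococcus faecium (VRE).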
Data set [2] concerns Staphylococcus aureus. Description: Antibacterial activity against methicillin-susceptible Staphylococcus aureus by agar dilution method. It counts as functional. In short, it runs like this:
as §1
For orientation: Agar dilution tests growth on a series of plates holding different concentrations.

For another data set, the system named is Enterococcus. Description: Antibacterial activity against vancomycin-resistant Enterococcus by agar dilution method. It counts as functional. The gist of the method: as §1
For data set [3], the system named is Staphylococcus aureus. Description: Antibacterial activity against methicillin-susceptible Staphylococcus aureus Smith infected po dosed ICR mouse assessed as protection against mouse mortality administered 1 hr after infection measured up to 7 days. The data set is classed as functional. The gist of the method: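 Male outbred ICR mice (4-week-old, 18-20 g) infected intraperitoneally with S. aureus Smith, 2.9 × 10⁷ CFU/mouse in 5% mucin. Compounds given orally or intravenously 1 h after infection, eight mice per group. Mortality followed for 7 days. ED50 taken as the dose protecting 50% of infected mice from death.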

Another data set has as its system Haemophilus influenzae. Description: Antibacterial activity against Haemophilus influenzae by agar dilution method. The data set is classed as functional. The gist of the method: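 CLSI agar dilution; Haemophilus test medium used for H. influenzae; read-out MIC.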
The nature of data set [4]: Aqueous solubility of compound in distilled water. It counts as physicochemical. In short, it runs like this: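 Water added stepwise with repeated vortexing until solution turned transparent; solubility = amount dissolved divided by total distilled water volume in the final clear solution; triplicate, averaged.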
A short description of data set [5]: Chemical stability of compound in distilled water assessed as compound remaining at 100 ug/ml after 8 hrs. It counts as physicochemical.
Data set [6] can be described thus: Chemical stability of compound in distilled water assessed as compound remaining at pH 3 at 100 ug/ml after 8 hrs. The data set is classed as physicochemical. The settings on record: buffer, pH 3, 8 h.
Data set [7] can be described thus: Chemical stability of compound in distilled water assessed as compound remaining at pH 5 at 100 ug/ml after 8 hrs. It counts as physicochemical. The settings on record: buffer, pH 5, 8 h.
Data set [8] is described as follows: Chemical stability of compound in distilled water assessed as compound remaining at pH 7 at 100 ug/ml after 8 hrs. The data set is classed as physicochemical. Particulars: buffer, pH 7, 8 h.
In another data set the test system is Streptococcus pneumoniae. Briefly: Antibacterial activity against penicillin-resistant Streptococcus pneumoniae by agar dilution method. It counts as functional.

The values that follow come from ChEMBL document CHEMBL1759832, “Discovery of torezolid as a novel 5-hydroxymethyl-oxazolidinone antibacterial agent” (Eur J Med Chem, 2011).

In brackets after ≈: the same amount, converted by molar mass.

`CNC[C@H]1CN(c2ccc(-c3ccc(-c4nnn(C)n4)nc3)c(F)c2)C(=O)O1`: the MIC in the data set on Staphylococcus aureus [1], in the data set on Staphylococcus aureus [2] and against Enterococcus was 4 µg/mL (≈ 10.4 µM) in each case.
What is called ED50 is the midpoint of the dose-response relation. With `Cn1nnc(-c2ccc(-c3ccc(N4C[C@H](COc5ccon5)OC4=O)cc3F)cn2)n1`, the MIC with Staphylococcus aureus [1] turned out to be 0.5 µg/mL (≈ 1.14 µM); against Staphylococcus aureus [2], 0.5 µg/mL (≈ 1.14 µM); against Enterococcus it was 0.25 µg/mL (≈ 0.572 µM). Besides, in the data set with Staphylococcus aureus [3], the ED50 is over 30 mg/kg.
Take `Cn1nnc(-c2ccc(-c3ccc(N4C[C@H](CNC(=O)c5ccco5)OC4=O)cc3F)cn2)n1`: the MIC in the data set on Staphylococcus aureus [1] turned out to be 1 µg/mL (≈ 2.16 µM); in the data set with Staphylococcus aureus [2], 1 µg/mL (≈ 2.16 µM); against Enterococcus it was 0.5 µg/mL (≈ 1.08 µM); with Haemophilus influenzae, 16 µg/mL (≈ 34.5 µM). Also, the ED50 with Staphylococcus aureus [3] was over 30 mg/kg.
For orientation: solubility means the dissolved amount per volume that the medium holds. For the compound `Cn1nnc(-c2ccc(-c3ccc(N4C[C@H](COC(=O)CN)OC4=O)cc3F)cn2)n1.O=C(O)C(F)(F)F`, the solubility in data set [4] was determined as 28 mg/mL. The Stability in data set [5] is 79.5%; in data set [6] it was 86.6%; in [7] it was 92.7%; in data set [8], 8.1%.
As to `CC(=O)NC[C@H]1CN(c2ccc(-c3ccc(-c4nnnn4C)nc3)c(F)c2)C(=O)O1`, the MIC worked out at 0.78 µg/mL (≈ 1.9 µM) against Staphylococcus aureus [1], 0.78 µg/mL (≈ 1.9 µM) in the data set on Staphylococcus aureus [2], 0.125 µg/mL (≈ 0.304 µM) in the data set on Enterococcus and 0.39 µg/mL (≈ 0.948 µM) in the data set on Streptococcus pneumoniae.
For the compound `Cl.Cn1nnc(-c2ccc(-c3ccc(N4C[C@H](COC(=O)CCN)OC4=O)cc3F)cn2)n1`, in data set [4], the solubility turned out to be 20.4 mg/mL. Further, the Stability in [5] worked out at 99.9%; in [6], 99.9%; in data set [7], 94.9%; in [8], 50.5%.
For `COCC(=O)NC[C@H]1CN(c2ccc(-c3ccc(-c4nnn(C)n4)nc3)c(F)c2)C(=O)O1`, the MIC turned out to be 1 µg/mL (≈ 2.27 µM) against Staphylococcus aureus [1], 1 µg/mL (≈ 2.27 µM) in the data set with Staphylococcus aureus [2], 0.5 µg/mL (≈ 1.13 µM) in the data set with Enterococcus and 16 µg/mL (≈ 36.2 µM) against Haemophilus influenzae. The median effective dose (ED50) with Staphylococcus aureus [3] is 20.5 mg/kg.
For `CC(C)[C@H](N)C(=O)OC[C@H]1CN(c2ccc(-c3ccc(-c4nnn(C)n4)nc3)c(F)c2)C(=O)O1.O=C(O)C(F)(F)F`, in data set [4], the concentration in solution (solubility) came to 4.7 mg/mL. The Stability was found to be 99.4% in [5], 99.9% in data set [6], 97.3% in [7] and 51.2% in data set [8].
The like results for `Cn1nnc(-c2ccc(-c3ccc(N4C[C@H](COC(=O)[C@@H]5CCCN5)OC4=O)cc3F)cn2)n1.O=C(O)C(F)(F)F` were, in that order, under 1.6 mg/mL, 76.4%, 81.9%, 65.2% and 0.2%.
As to `COC[C@H]1CN(c2ccc(-c3ccc(-c4nnn(C)n4)nc3)c(F)c2)C(=O)O1`, the MIC against Staphylococcus aureus [1], with Staphylococcus aureus [2] and against Enterococcus was 2 µg/mL (≈ 5.2 µM) each time.
On to `Cn1nnc(-c2ccc(-c3ccc(N4C[C@H](CNC(=O)c5cccs5)OC4=O)cc3F)cn2)n1`, for which the MIC in the data set with Staphylococcus aureus [1], against Staphylococcus aureus [2] and with Enterococcus was 0.5 µg/mL (≈ 1.04 µM) in each case. In addition, in the data set on Staphylococcus aureus [3], the ED50 is over 30 mg/kg.
Regarding `Cl.Cn1nnc(-c2ccc(-c3ccc(N4C[C@H](COC(=O)CN)OC4=O)cc3F)cn2)n1`, the Stability in data set [5] came to 85.7%; in [6], 95.1%; in data set [7] it was 93.3%; in data set [8] it was 11.6%.
In the case of `Cn1nnc(-c2ccc(-c3ccc(N4C[C@H](Cn5ccnn5)OC4=O)cc3F)cn2)n1`, the MIC is 0.25 µg/mL (≈ 0.593 µM) against Staphylococcus aureus [1], 0.25 µg/mL (≈ 0.593 µM) against Staphylococcus aureus [2], 0.125 µg/mL (≈ 0.297 µM) with Enterococcus and 2 µg/mL (≈ 4.75 µM) with Haemophilus influenzae. Besides, the ED50 with Staphylococcus aureus [3] amounted to 5.74 mg/kg.
